ChEMBL document CHEMBL5390300, “Tuning the Reactivity of Nuclear Factor Erythroid 2-Related Factor 2 (Nrf2) Activators for Optimal in Vivo Efficacy” (ACS Med Chem Lett, 2023)
Where a name gives a salt, the structure may show the parent alone. Activity calls are given as the source filed them. The rule behind the calls is not given here.

Tests used:
[1] = tested on: THP-1; experiment: Inhibition of LPS-induced IL-23 production in IFN-gamma primed human THP-1 cells preincubated for 1 hr followed by LPS stimulation for 18 hrs by sandwich ELISA; assay type: functional, cell-based
[2] = biological target: T1, Nuclear factor erythroid 2-related factor 2 (Homo sapiens) (UniProt Q16236); experiment: Activation of Nrf2 in human THP-1 cells assessed as increase in HO-1 expression at 0.08 to 10 uM by western blot analysis; assay type: cell-based; settings: filed as activator, dose 0.08-10 µM
T1 sequence (whole entry): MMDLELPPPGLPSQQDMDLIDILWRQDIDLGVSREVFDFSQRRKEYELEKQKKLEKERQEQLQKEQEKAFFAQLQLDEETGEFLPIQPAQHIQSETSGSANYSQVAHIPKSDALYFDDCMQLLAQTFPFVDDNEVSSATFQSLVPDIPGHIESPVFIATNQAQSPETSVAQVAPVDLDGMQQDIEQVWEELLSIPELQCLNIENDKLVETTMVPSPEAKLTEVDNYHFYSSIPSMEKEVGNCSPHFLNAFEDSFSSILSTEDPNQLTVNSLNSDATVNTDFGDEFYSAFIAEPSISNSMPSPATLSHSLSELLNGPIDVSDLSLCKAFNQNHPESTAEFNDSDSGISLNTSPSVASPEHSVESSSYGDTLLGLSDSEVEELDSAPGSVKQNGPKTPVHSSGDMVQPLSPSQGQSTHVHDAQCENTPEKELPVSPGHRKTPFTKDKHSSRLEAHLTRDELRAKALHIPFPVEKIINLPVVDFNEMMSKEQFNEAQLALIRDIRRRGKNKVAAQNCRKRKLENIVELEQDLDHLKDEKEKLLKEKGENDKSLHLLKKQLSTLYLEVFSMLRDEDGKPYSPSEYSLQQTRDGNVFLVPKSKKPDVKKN
Summary of the method: (§1)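 THP-1 cells were exposed to a range of compound concentrations. Cellular Nrf2 and HO-1 expression were detected by Western blot.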

[3] = tested on: Mus musculus; experiment: Increase in Nrf2 level in thymus of MOG35-55 induced experimental autoimmune encephalomyelitis C57BL/6 mouse model at 75 mg/kg, po measured for 8 hrs; assay type: functional, organism-based
Summary of the method: (§2)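 After the EAE study, mouse thymus was analysed for Nrf2 levels by Western blot, following BID dosing at 60 and 90 mg/kg, or at 75 mg/kg for the DMF control. Nrf2 increase was assessed over an 8 h period.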

[4] = tested on: Mus musculus; experiment: Antiinflammatory activity against MOG35-55 induced experimental autoimmune encephalomyelitis C57BL/6 mouse model assessed as reduction in clinical score at 75 mg/kg, po BID and measured for 28 days; assay type: functional; settings: C57BL/6, 672 h, time 28 day
Summary of the method: (§3)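 EAE was induced in mice by immunization with myelin oligodendrocyte glycoprotein (MOG). Compounds were dosed twice daily (BID), with DMF dosed BID as control. Clinical scores were followed over the study and reported as mean with SEM. Efficacy is expressed as % reduction in clinical score.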

[5] = biological target: T2, Nuclear factor erythroid 2-related factor 2 (Homo sapiens, UniProt Q16236); experiment: Activation of Nrf2 in human PathHunter U2OS Keap1-Nrf2 cells assessed as Nrf2 nuclear translocation by chemiluminescent assay; assay type: cell-based
T2 sequence (Q16236 whole entry): T1 sequence (whole entry)

[6] = biological target: T1, Nuclear factor erythroid 2-related factor 2 (Homo sapiens); experiment: Activation of Nrf2 in human THP-1 cells assessed as increase in cellular Nrf2 level at 0.08 to 10 uM by western blot analysis; assay type: cell-based; settings: filed as activator, dose 0.08-10 µM; summary of the method: as §1
[7] = biological target: T3, Voltage-gated inwardly rectifying potassium channel KCNH2 (Homo sapiens, UniProt Q12809); experiment: Inhibition of hERG assessed as inhibition of channel current at 180 uM by manual patch clamp analysis; assay type: toxicity
T3 sequence (Q12809 whole entry): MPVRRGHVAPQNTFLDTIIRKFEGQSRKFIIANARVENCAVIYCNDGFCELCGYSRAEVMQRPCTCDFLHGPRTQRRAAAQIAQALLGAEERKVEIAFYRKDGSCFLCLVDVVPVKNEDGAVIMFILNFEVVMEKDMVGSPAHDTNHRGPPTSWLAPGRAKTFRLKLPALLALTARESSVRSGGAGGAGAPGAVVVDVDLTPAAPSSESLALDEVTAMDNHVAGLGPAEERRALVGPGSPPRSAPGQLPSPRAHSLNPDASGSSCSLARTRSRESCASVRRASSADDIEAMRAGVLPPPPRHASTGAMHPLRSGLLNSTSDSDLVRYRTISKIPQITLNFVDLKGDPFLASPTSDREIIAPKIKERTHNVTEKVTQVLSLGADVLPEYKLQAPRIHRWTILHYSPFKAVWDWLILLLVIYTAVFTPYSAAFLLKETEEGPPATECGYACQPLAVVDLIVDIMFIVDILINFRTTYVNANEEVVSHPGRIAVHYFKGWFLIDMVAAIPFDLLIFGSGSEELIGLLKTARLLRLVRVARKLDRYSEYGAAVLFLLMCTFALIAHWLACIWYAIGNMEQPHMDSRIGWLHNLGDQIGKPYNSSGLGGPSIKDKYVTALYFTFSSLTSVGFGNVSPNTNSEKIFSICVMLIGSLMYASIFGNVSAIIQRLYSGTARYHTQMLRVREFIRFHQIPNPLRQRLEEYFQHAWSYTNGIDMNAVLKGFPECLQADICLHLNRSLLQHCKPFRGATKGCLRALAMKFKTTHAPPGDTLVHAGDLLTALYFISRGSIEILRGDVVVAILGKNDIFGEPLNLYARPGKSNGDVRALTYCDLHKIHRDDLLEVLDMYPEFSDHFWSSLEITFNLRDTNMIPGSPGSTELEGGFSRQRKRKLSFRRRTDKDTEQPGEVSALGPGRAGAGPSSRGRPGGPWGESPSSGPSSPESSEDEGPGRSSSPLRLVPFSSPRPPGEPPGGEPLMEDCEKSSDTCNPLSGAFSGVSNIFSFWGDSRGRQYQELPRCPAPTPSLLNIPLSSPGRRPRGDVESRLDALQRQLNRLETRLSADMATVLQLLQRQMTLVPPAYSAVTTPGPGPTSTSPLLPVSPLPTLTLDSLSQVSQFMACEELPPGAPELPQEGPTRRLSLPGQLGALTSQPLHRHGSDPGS

[8] = tested on: Mus musculus; experiment: Increase in Nrf2 level in thymus of MOG35-55 induced experimental autoimmune encephalomyelitis C57BL/6 mouse model at 60 to 90 mg/kg, po measured for 8 hrs; assay type: functional, organism-based; settings: dose 60-90 mg/kg; summary of the method: as §2
[9] = tested on: Mus musculus; experiment: Antiinflammatory activity against MOG35-55 induced experimental autoimmune encephalomyelitis C57BL/6 mouse model assessed as reduction in clinical score at 30 mg/kg, po BID and measured for 28 days; assay type: functional; summary of the method: as §3
[10] = tested on: Mus musculus; experiment: Antiinflammatory activity against MOG35-55 induced experimental autoimmune encephalomyelitis C57BL/6 mouse model assessed as reduction in clinical score at 60 mg/kg, po BID and measured for 28 days; assay type: functional; settings: C57BL/6, 672 h, time 28 day; summary of the method: as §3
[11] = biological target: 5-hydroxytryptamine receptor 2B (Homo sapiens) (UniProt P41595); experiment: Inhibition of 5-HT2B receptor (unknown origin) at 500 uM relative to control
Sequence of 5-hydroxytryptamine receptor 2B (Homo sapiens) (P41595 whole entry): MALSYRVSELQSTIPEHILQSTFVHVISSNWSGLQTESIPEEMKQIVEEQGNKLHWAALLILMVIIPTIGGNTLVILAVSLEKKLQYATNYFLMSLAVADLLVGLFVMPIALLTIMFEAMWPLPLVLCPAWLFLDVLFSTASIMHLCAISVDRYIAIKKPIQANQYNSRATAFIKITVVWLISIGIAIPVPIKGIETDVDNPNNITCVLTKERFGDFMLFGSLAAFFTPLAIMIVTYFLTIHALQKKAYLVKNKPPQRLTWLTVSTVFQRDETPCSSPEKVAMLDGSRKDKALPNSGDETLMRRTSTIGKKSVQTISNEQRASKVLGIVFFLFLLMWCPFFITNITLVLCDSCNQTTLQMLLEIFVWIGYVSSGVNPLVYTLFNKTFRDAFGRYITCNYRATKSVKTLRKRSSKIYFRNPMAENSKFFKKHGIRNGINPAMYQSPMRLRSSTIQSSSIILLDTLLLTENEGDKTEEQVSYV

[12] = biological target: T4, Adenosine receptor A3 (Homo sapiens) (UniProt P0DMS8); experiment: Inhibition of adenosine A3 receptor (unknown origin) at 500 uM relative to control
T4 sequence (whole entry): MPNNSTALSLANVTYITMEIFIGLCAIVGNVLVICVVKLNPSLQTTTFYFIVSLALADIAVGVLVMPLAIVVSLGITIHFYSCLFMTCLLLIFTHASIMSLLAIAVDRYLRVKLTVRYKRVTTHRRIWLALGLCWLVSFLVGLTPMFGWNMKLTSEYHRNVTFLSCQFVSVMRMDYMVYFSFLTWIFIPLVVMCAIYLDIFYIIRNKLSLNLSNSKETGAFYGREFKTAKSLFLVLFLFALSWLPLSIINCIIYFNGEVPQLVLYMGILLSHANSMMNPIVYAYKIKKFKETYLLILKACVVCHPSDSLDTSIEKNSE

[13] = tested on: Mus musculus; experiment: Antiinflammatory activity against MOG35-55 induced experimental autoimmune encephalomyelitis C57BL/6 mouse model assessed as reduction in clinical score at 10 mg/kg, po BID and measured for 28 days; assay type: functional; settings: C57BL/6, 672 h, time 28 day; summary of the method: as §3
[14] = biological target: Kelch-like ECH-associated protein 1 (Homo sapiens) (UniProt Q14145); experiment: Binding affinity to human Keap1 assessed as cysteine labeling at 30 uM incubated for 2 hrs by LC-MS/MS analysis
Sequence of Kelch-like ECH-associated protein 1 (Homo sapiens) (Q14145 whole entry): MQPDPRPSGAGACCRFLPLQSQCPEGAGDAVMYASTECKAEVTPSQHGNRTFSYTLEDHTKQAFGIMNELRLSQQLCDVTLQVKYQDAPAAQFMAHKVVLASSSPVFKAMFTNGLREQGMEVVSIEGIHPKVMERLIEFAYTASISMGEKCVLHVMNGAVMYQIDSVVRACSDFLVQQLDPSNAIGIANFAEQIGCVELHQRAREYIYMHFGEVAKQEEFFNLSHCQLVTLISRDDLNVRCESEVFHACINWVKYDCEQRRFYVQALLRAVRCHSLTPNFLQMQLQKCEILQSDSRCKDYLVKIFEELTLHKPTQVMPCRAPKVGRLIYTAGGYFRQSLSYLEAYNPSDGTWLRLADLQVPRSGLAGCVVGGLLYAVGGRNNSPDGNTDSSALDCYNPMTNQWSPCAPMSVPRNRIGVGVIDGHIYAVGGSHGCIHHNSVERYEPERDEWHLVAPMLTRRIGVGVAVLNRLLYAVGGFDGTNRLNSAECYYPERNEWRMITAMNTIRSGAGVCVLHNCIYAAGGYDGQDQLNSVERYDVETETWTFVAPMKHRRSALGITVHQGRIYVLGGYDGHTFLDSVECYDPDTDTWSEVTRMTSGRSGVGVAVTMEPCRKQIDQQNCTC

[15] = biological target: T3, Voltage-gated inwardly rectifying potassium channel KCNH2; experiment: Inhibition of hERG assessed as inhibition of channel current at 60 uM by manual patch clamp analysis; assay type: toxicity
[16] = Mutagenicity in Salmonella typhimurium by Ames test; assay type: toxicity; settings: salmonella enterica subsp. enterica serovar typhimurium
[17] = biological target: T3, Voltage-gated inwardly rectifying potassium channel KCNH2; experiment: Inhibition of hERG assessed as inhibition of channel current at 200 uM by manual patch clamp analysis; assay type: toxicity
[18] = Metabolic stability of the compound in mouse plasma; assay type: ADME, cell-free

`Cc1ccc(S(=O)(=O)/C=C/n2cnn(C)c2=O)cc1` showed an IC50 [1] of 2.11 µM.

With `COC(=O)/C=C/C(=O)OC` [DIMETHYL FUMARATE] the Activity [2] was “Active”, the Activity [3] was “Active” and the IC50 [1] was 10.6 µM. For the same molecule, the inhibition in vivo at 75 mg/kg [4] was 83%, the EC50 [5] was 7.93 µM and the Activity [6] was “Dose-Dependent Effect”.

With `COC(=O)/C=C/C(=O)O` [MONOMETHYL FUMARATE] the IC50 [1] was 18.9 µM and the EC50 [5] was 127 µM.

`Cn1ncn(/C=C/S(=O)(=O)c2ccccc2)c1=O` gave an IC50 [1] of 2.12 µM.

`Cn1nnn(/C=C/S(=O)(=O)c2ccccc2)c1=O` gave an IC50 [1] of 0.3 µM.

In the case of `COC(=O)/C=C/n1nnn(C)c1=O`, the “inhibition (INH)” value [7] is reported as “Active”.

For `Cn1cnn(/C=C/S(=O)(=O)c2ccccc2)c1=O`, the Activity [8] was “Active”, the inhibition in vivo at 30 mg/kg ([9]; C57BL/6, 672 h, time 28 day) was 41% and the inhibition in vivo at 60 mg/kg [10] was 89%. For the same molecule, the IC50 [1] was 3.49 µM, the inhibition [11] was 74% and the inhibition [12] was 82%.

With `Cc1ccc(S(=O)(=O)/C=C/n2nnn(C)c2=O)cc1` the inhibition in vivo at 10 mg/kg [13] was 40%, the Activity ([9]; time 28.0 day) was “inactive” and the Activity [14] was “Active”. It also gave an IC50 [1] of 0.19 µM, an inhibition [11] of 74% and an inhibition [12] of 82%.

In the case of `COC(=O)/C=C/n1nn[nH]c1=O`, the “inhibition (INH)” value [15] is reported as “Active”, the Activity [16] is reported as “Toxic” and the IC50 [1] is reported as 18 µM. For the same molecule, the EC50 [5] was 60.9 µM.

Work on `O=c1n(/C=C/S(=O)(=O)c2ccccc2)nnn1-c1cccnc1` yielded an IC50 [1] of 0.02 µM.

In the case of `COC(=O)/C=C/n1nnn(-c2cccnc2)c1=O`, the “inhibition (INH)” value [17] is reported as “Active”, the Activity [16] is reported as “Non-Toxic” and the Stability [18] is reported as “Unstable”.

`COC(=O)/C=C/n1cnn(C)c1=O` showed an IC50 [1] of 29.5 µM and an EC50 [5] of 95.2 µM.

Molecule `Cc1ccc(S(=O)(=O)/C=C/n2ncn(C)c2=O)cc1` has an IC50 [1] of 6.92 µM.
